What was measured:
[1] = system: CB2 F197 replaced with valine; conditions: cited from earlier work
CB2 = CB2 (Homo sapiens, UniProt P34972); test: Radioligand competition binding assay, [3H]CP-55,940 displacement; conditions: inhibition of [3H]CP-55,940 (3 nM) binding to CB2 membrane protein
How it was run: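 CB2 membrane protein (5 μg) incubated with [3H]CP-55,940 (3 nM final) and serial dilutions of test compound. Compound was diluted in binding buffer with 10% DMSO and 0.4% methylcellulose. Incubation was 1 h at 30 °C with gentle shaking, then GF/B filtration and scintillation counting. Run in duplicate, reported as mean ± SEM; Ki from nonlinear regression.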

human CB2 receptors = test: LANCE cAMP assay in CB2-transfected CHO cells; assay type: cell-based
How it was run: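 CHO cells stably transfected with wild-type human CB2, seeded at 2000 cells/well in RPMI-1640 with 1% dialyzed FBS, 25 mM HEPES and G-418, cultured overnight. Added cAMP antibody plus RO20-1724 (50 μM final) in DPBS/0.1% BSA, then test compound or forskolin (5 μM final). Incubated 45 min at RT, plus 1 h with detection reagent. TR-FRET read at ex 340/em 665 nm. ≥2 independent experiments in triplicate; EC50 from nonlinear regression.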

[2] = CHO cells expressing human CB2, forskolin-induced cAMP

CB2, sequence (P34972 whole entry): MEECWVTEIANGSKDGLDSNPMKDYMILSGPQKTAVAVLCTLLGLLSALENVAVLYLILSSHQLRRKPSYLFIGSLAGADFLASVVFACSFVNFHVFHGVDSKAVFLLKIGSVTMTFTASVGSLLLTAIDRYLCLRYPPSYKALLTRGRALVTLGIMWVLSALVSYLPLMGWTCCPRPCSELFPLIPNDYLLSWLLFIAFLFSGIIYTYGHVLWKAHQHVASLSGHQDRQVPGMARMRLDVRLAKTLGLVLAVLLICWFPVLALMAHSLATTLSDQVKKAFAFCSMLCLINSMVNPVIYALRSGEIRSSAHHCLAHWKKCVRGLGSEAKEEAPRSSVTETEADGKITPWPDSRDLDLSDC

CCCCCCC(C)(C)c1cc(O)c2c(c1)OC(C)(C)[C@@H]1CC=C(CO)C[C@@H]21 [hU-210]
Effect of replacement of F197 with valine on association [1]: no effect

COc1ccc(C(=O)c2nc3ccccc3n2CC(=O)c2ccc(Cl)cc2)cc1 [NSC745454]
Ki (CB2): 1550 nM

CCCCCCC(C)(C)c1ccc([C@@H]2C[C@H](O)CC[C@H]2CCCO)c(O)c1 [CP55940]
Effect of replacement of F197 with valine on association [1]: no effect

Cc1ccc(S(=O)(=O)N(Cc2ccc(Cl)cc2)S(=O)(=O)c2ccc(C)cc2)cc1 [NSC273936]
Ki (CB2): 346 nM

Cc1ccc(S(=O)(=O)N(CCc2ccc(Cl)cc2)S(=O)(=O)c2ccc(C)cc2)cc1 [NSC273939]
Ki (CB2): 192 nM

CCN(CC)CCCNc1cccc2ccc(OC)nc12.I [NSC402300]
Ki (CB2): 398 nM | Functional activity in LANCE cAMP assay (human CB2 receptors; at concentrations above 10 μM): inverse agonist | Functional activity in LANCE cAMP assay (human CB2 receptors; at concentrations below 10 μM): neutral antagonist

Cc1ccc(OCc2c(COc3ccc(Cl)cc3)sc3ccc(Cl)cc23)cc1 [NSC162677]
Ki (CB2): 1550 nM

CC1CN(CCOC(=O)Nc2ccc(Cl)cc2)CCN1C(C)(C)C (stereo not shown) [NSC93299]
Ki (CB2): 2240 nM

Cc1ccc(S(=O)(=O)N(CCc2ccccc2)S(=O)(=O)c2ccc(C)cc2)cc1 [NSC273940]
Ki (CB2): 195 nM

CCCCC/C=C\C/C=C\C/C=C\C/C=C\CCCC(=O)NCCO [AEA]
Effect of replacement of F197 with valine on association [1]: no effect

Cc1ccc(C)c(NC(=O)CCC(=O)C(C#N)c2nc3ccccc3s2)c1 (stereo not shown) [NSC618804]
Ki (CB2): 656 nM

COC(=O)CCc1c(Cc2ccc[nH]2)[nH]c(C(=O)OCc2ccccc2)c1C [NSC669611]
Ki (CB2): 923 nM | Functional activity in LANCE cAMP assay (human CB2 receptors; [2]): behaves similarly to NSC402300 | Functional activity in LANCE cAMP assay (human CB2 receptors; at concentrations below 10 μM): neutral antagonist

Cc1ccc(S(=O)(=O)NC(CC(=O)OCc2ccccc2)C(=O)OCc2ccccc2)cc1 (stereo not shown) [NSC296950]
Ki (CB2): 2360 nM | Functional activity in LANCE cAMP assay (human CB2 receptors; [2]): inverse agonist

Cc1c(C(=O)c2cccc3ccccc23)c2cccc3c2n1[C@H](CN1CCOCC1)CO3 [WIN55,212-2]
Decrease in binding affinity to CB2 on replacement of F197 with valine [1]: 14 fold

Source: publication PMC5395206 (Journal of chemical information and modeling, 2016)
